According to ChEMBL document CHEMBL3797091, “Part 2. Notch-sparing γ-secretase inhibitors: The study of novel γ-amino naphthyl alcohols” (Bioorg Med Chem Lett, 2016):
≈ marks a conversion by molar mass, not a printed value. Calls of active or inactive are those of the source. No cut-off for these calls is given here.

Columns and labels:
[1] = target: T1, Gamma-secretase (Homo sapiens) (UniProt Q96BI3+Q9NZ42+Q8WW43+P49768+Q92542+P49810); assay: Inhibition of human gamma secretase mediated amyloid beta (1 to 40) production expressed in CHO cells at 100 uM using APP based Flag-C-100 as substrate after 4 hrs by ELISA; type: cell-based
Outline: (§1)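 Enzyme: γ-secretase complex purified from CHO cells stably overexpressing all four human components. Substrate: recombinant APP-based C-100 FLAG. Reaction in 0.2% CHAPSO/HEPES, pH 7.5, at 37°C for 4 h, with compounds in DMSO (1% DMSO final). Stopped with 0.5% SDS. Aβ40 measured by commercial ELISA.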

[2] = target: T1, Gamma-secretase (Homo sapiens); assay: Inhibition of human gamma secretase mediated notch 1 processing by Western blot analysis; type: protein-complex assay
Gamma-secretase = assay: Inhibition of gamma secretase (unknown origin)-mediated notch processing by cell based assay; design: species or system Homo sapiens
[3] = Lipophilicity, log D of the compound; type: physicochemical; details: octanol/water
[4] = Plasma protein binding in human; type: ADME, cell-free; details: read-out: PPB (converted)
[5] = Solubility of compound in PBS buffer at pH 7.4; type: physicochemical
[6] = target: T1, Gamma-secretase (Homo sapiens); assay: Inhibition of gamma secretase (unknown origin)-mediated amyloid beta (1 to 42) production at 30 uM by cell based assay
[7] = target: T1, Gamma-secretase (Homo sapiens); assay: Inhibition of human gamma secretase mediated amyloid beta 42 production expressed in CHO cells at 100 uM using APP based Flag-C-100 as substrate after 4 hrs by ELISA; type: cell-based
[8] = Metabolic stability in human liver microsomes assessed as parent compound remaining after 60 mins; type: ADME; details: read-out: Stability
[9] = Permeability of the compound across apical to basolateral side; type: ADME; details: not told; read-out: permeability
[10] = Metabolic stability in rat liver microsomes assessed as parent compound remaining after 60 mins; type: ADME; details: read-out: Stability
[11] = target: T1, Gamma-secretase (Homo sapiens); assay: Inhibition of gamma secretase (unknown origin)-mediated amyloid beta (1 to 42) production at 100 uM by cell based assay
[12] = target: T1, Gamma-secretase (Homo sapiens); assay: Inhibition of gamma secretase (unknown origin)-mediated amyloid beta (1 to 40) production at 100 uM by cell based assay
[13] = target: T1, Gamma-secretase (Homo sapiens); assay: Inhibition of human gamma secretase mediated amyloid beta (1 to 40) production expressed in CHO cells at 50 uM using APP based Flag-C-100 as substrate after 4 hrs by ELISA; type: cell-based; outline: as §1

inhibition [1] [%]	inhibition [2]	Structure (SMILES)	other results
55	inactive	COc1ccc(CN(CCC(O)c2ccc3ccccc3c2)C(C)C)cc1 (racemic)	–
15	inactive	CN(CCC(O)c1ccc2ccccc2c1)Cc1ccccc1 (racemic)	–
30	inactive	CC(C)N(CCC(O)c1cccc(Oc2ccccc2)c1)Cc1ccccc1 (racemic)	–
0	Active	CC(C)N(Cc1ccccc1)CC(O)c1ccc2ccccc2c1 (racemic)	–
81	inactive	CC(C)N(CCC(O)c1ccc2ccccc2c1)Cc1ccccc1 (racemic)	IC50 (Gamma-secretase): > 100 µM; logD [3]: 3.4; fraction unbound [4]: 0.1; solubility [5]: 98 µM (≈ 32.7 µg/mL); inhibition [6]: 45%; inhibition [7]: 67%; remaining at 1 h [8]: 1%; Papp A→B [9]: 184 nm/s; remaining at 1 h [10]: 0%
7	–	CC(C)N(CCC(O)c1ccc2ccccc2c1)Cc1cccc(C#N)c1 (racemic)	–
29	Active	Cc1ccc(C(O)CCN(Cc2ccccc2)C(C)C)cc1F (racemic)	–
72	inactive	CC(C)N(Cc1ccccc1)CC(C)(C)C(O)c1ccc2ccccc2c1 (racemic)	–
46	inactive	CC(C)N(CCC(O)c1cccc2ccccc12)Cc1ccccc1 (racemic)	–
24	inactive	CC(C)N(CCC(O)c1ccc(Oc2ccccc2)cc1)Cc1ccccc1 (racemic)	–
51	inactive	COC(CCN(Cc1ccccc1)C(C)C)c1ccc2ccccc2c1 (racemic)	–
59	inactive	CCC(CC)(CN(Cc1ccc(Cl)c(Cl)c1)C(C)C)C(O)c1ccc2ccccc2c1 (racemic)	–
18	Active	CC(C)N(CCCC(O)c1ccc2ccccc2c1)Cc1ccccc1 (racemic)	–
0	–	CC(C)N(CCC(O)c1ccc(OC2CCCCO2)cc1)Cc1ccccc1 (racemic)	–
0	–	CC(C)N(CCC(O)c1cc2ccccc2o1)Cc1ccccc1 (racemic)	–
0	–	CC(C)CN(CCC(O)c1ccc2ccccc2c1)Cc1ccccc1 (racemic)	–
31	inactive	CC(C)N(CCC(O)c1ccc(OCc2ccccc2)cc1)Cc1ccccc1 (racemic)	–
38	inactive	OC(CCN1CCN(c2cccc(C(F)(F)F)c2)CC1)c1ccc2ccccc2c1 (racemic)	inhibition [7]: 14%
82	inactive	CCC(CC)(CN(Cc1ccccc1)C(C)C)C(O)c1ccc2ccccc2c1 (racemic)	IC50 (Gamma-secretase): > 75 µM; inhibition [11]: 100%; inhibition [12]: 80%
64	inactive	CC(C)N(CCC(O)c1ccc2ccccc2c1)Cc1ccc(F)c(F)c1 (racemic)	inhibition [11]: 23%
32	–	OC(CCN(Cc1ccccc1)Cc1ccccc1)c1ccc2ccccc2c1 (racemic)	–

inhibition [1] [%]	inhibition [2]	Structure (SMILES)	other results
15	inactive	OC(CCN1CCN(Cc2ccccc2)CC1)c1ccc2ccccc2c1 (racemic)	–
0	–	CC(C)N(CCC(O)c1ccc2c(c1)OCO2)Cc1ccccc1 (racemic)	–
68	Active	CC(C)N(CCC(O)c1ccc2ccccc2c1)c1ccccc1 (racemic)	–
0	–	CC(C)(C)N(CCC(O)c1ccc2ccccc2c1)Cc1ccccc1 (racemic)	–
60	inactive	CC(C)N(CCC(O)c1ccc2ccccc2c1)Cc1ccc(Cl)c(Cl)c1 (racemic)	–
19	–	CC(C)N(CCC(O)c1ccc2ccccc2c1)Cc1ccc(C#N)cc1 (racemic)	–
0	inactive	OC(CCN1CCN(c2ccccc2)CC1)c1ccc2ccccc2c1 (racemic)	–
72	Active	CC(C)N(CCC(O)c1ccc(C(C)(C)C)cc1)Cc1ccccc1 (racemic)	inhibition [6]: 14%
54	Active	CC(C)N(CCC(O)c1ccc2ccccc2c1)Cc1cc(F)cc(F)c1 (racemic)	–
–	–	CCC(CC)(CN(Cc1ccccc1)C(C)C)C(=O)c1ccc2ccccc2c1	inhibition [13]: 40%
15	Active	CC(C)N(CCC(O)c1cc(C(F)(F)F)cc(C(F)(F)F)c1)Cc1ccccc1 (racemic)	inhibition [6]: 81%
69	inactive	CCC(CC)(CN(Cc1ccc(F)c(F)c1)C(C)C)C(O)c1ccc2ccccc2c1 (racemic)	–
61	inactive	OC(CCN1CCN(c2ccc(F)cc2)CC1)c1ccc2ccccc2c1 (racemic)	–
0	–	COc1ccc(N2CCN(CCC(O)c3ccc4ccccc4c3)CC2)cc1 (racemic)	–
30	Active	CC(C)N(CCC(O)c1cc(F)cc(Cl)c1)Cc1ccccc1 (racemic)	–
38	–	CC(C)N(CCC(O)c1ccc2ccccc2c1)Cc1ccc(F)c(Cl)c1 (racemic)	–
36	–	OC(CCN(Cc1ccccc1)C1CC1)c1ccc2ccccc2c1 (racemic)	–
15	–	CCN(CCC(O)c1ccc2ccccc2c1)Cc1ccccc1 (racemic)	–
10	Active	CC(C)N(CCC(O)c1ccccc1)Cc1ccccc1 (racemic)	–
–	–	CCC(CC)N(Cc1ccc(C(=O)O)cc1)S(=O)(=O)c1ccc(Cl)cc1	IC50 (Gamma-secretase): 10 µM
17	inactive	COc1cc(CN(CCC(O)c2ccc3ccccc3c2)C(C)C)cc(OC)c1 (racemic)	–
